Experimental data reported in ChEMBL document CHEMBL1156162, “Investigating the anti-proliferative activity of styrylazanaphthalenes and azanaphthalenediones” (Bioorg Med Chem, 2010).

Experiments:
SK-N-MC = assay: Cytotoxicity against human SK-N-MC cells after 72 hrs by MTT assay; type: functional, cell-based
Summary of the method: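 SK-N-MC cells in MEM with 10% FBS, pyruvate, non-essential amino acids, glutamine, antibiotics and fungizone. Seeded 24 h before treatment, then 72 h with varying concentrations. MTT (5 mg/mL stock) added for 2 h at 37 °C, followed by lysis and OD at 570 nm. IC50 derived; triplicate wells, experiments repeated 3–7 times.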

HCT-116 [1] = assay: Cytotoxicity against human HCT116 cells after 24 to 96 hrs by MTS assay; type: functional, cell-based
Summary of the method: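 HCT116 cells grown as monolayers in DMEM with 12% FBS and antibiotics at 37 °C, 5% CO2. Seeded at 3.5×10³, 7×10³ or 9×10³ cells/well, cultured 18 h, then exposed to 0.58 or 46 µmol/L final for 24, 48 or 96 h at 37 °C. Medium replaced with phenol red-free DMEM, MTS added for 1 h, absorbance read at 490 nm.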

HCT-116 [2] = assay: Cytotoxicity against human HCT116 cells assessed as decrease in survival fraction of cells at 0.58 uM after 24 hrs by colonogenic assay; type: functional
Summary of the method: (§1)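 HCT116 cells (8.5×10⁴ or 2.1×10⁵) were seeded in 35-mm dishes and held 18 h, then exposed to 0.58 or 46 µM in medium for 24 h or 96 h. Cells were trypsinised and re-seeded drug-free, then grown 9 days at 37 °C. Colonies were fixed in ethanol, stained with crystal violet, and those of ≥50 cells counted. Survival fraction was taken relative to untreated cells; means of 3 or 2 experiments.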

HCT-116 [3] = assay: Cytotoxicity against human HCT116 cells assessed as decrease in survival fraction of cells at 46 uM after 24 hrs by colonogenic assay; type: functional; summary of the method: as §1
HCT-116 [4] = assay: Cytotoxicity against human HCT116 cells assessed as decrease in survival fraction of cells at 0.58 uM after 96 hrs by colonogenic assay; type: functional; summary of the method: as §1
HCT-116 [5] = assay: Cytotoxicity against human HCT116 cells assessed as decrease in survival fraction of cells at 46 uM after 96 hrs by colonogenic assay; type: functional; summary of the method: as §1
[6] = Lipophilicity, log K by RT-HPLC method; type: physicochemical
Summary of the method: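 RP-HPLC on a C18 column (5 µm, 4.6 × 250 mm) with photodiode array detection, column at 30 °C and samples at 10 °C. Lipophilicity expressed as capacity factor k and calculated log k.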

NIH3T3 (Mus musculus) [7] = assay: Cytotoxicity against mouse NIH/3T3 cells assessed as IC50
[8] = Cytotoxicity against mouse NIH/3T3 cells assessed as viable cells after 72 hrs by MTT assay; type: cell-based; settings: NIH3T3, 72 h
L1210 = assay: Antiproliferative activity against mouse L1210 cells; type: functional, cell-based
NIH3T3 (Mus musculus) [9] = assay: Cytotoxicity against mouse NIH/3T3 cells assessed as IC50; remark: listed apart in the source

Structure (SMILES)	log K [6]	IC50 (SK-N-MC) [µM]	IC50 (HCT-116 [1]) [µM]	further results
COc1cccc2c1C(=O)c1c(O)c3c(c(O)c1C2=O)C[C@@](O)(C(=O)CO)C[C@@H]3O[C@H]1C[C@H](N)[C@H](O)[C@H](C)O1 [DOXORUBICIN]	–	0.12	5.95	–
CC(=O)C1=CC(=O)c2nc(C)ccc2C1=O	–	–	10.9	Activity (HCT-116 [2]): 1.07; Activity (HCT-116 [3]): 0.04; Activity (HCT-116 [4]): 0.21; Activity (HCT-116 [5]): 0
CC(=O)NC1=CC(=O)c2cnc(C)nc2C1=O	0.017	–	17	Activity (HCT-116 [2]): 1.2; Activity (HCT-116 [3]): 0; Activity (HCT-116 [4]): 0.26; Activity (HCT-116 [5]): 0
O=c1[nH]c(/C=C/c2ccc(Br)cc2)nc2ccc([N+](=O)[O-])cc12	1.675	> 6.25	–	–
Cc1nc2ccc([N+](=O)[O-])cc2c(=O)n1C(N)=O	0.958	> 6.25	> 92	–
Oc1cccc2ccc(/C=C/c3ccc(Cl)cc3)nc12	1.539	0.7	–	–
COc1cccc(/C=C/c2nc(Cl)c3ccccc3n2)c1	1.183	5.28	–	IC50 (NIH3T3 (Mus musculus) [7]): > 100 µM
COc1ccc(/C=C/c2nc(Cl)c3ccccc3n2)c(OC)c1	1.195	1.75	23	IC50 (NIH3T3 (Mus musculus) [7]): 34.1 µM
Cc1nc2ccccc2c(=O)n1C(N)=O	0.553	> 6.25	> 600	–
CC(=O)N(O)CCCCCNC(=O)CCC(=O)N(O)CCCCCNC(=O)CCC(=O)N(O)CCCCCN [DEFEROXAMINE]	–	9.89	–	–
Clc1nc(/C=C/c2ccccc2)nc2ccccc12	1.109	4.96	–	IC50 [8]: 3.04 µM
COc1ccc(/C=C/c2nc(Cl)c3ccccc3n2)cc1	1.134	4.34	–	IC50 (NIH3T3 (Mus musculus) [7]): > 100 µM
COc1ccc2nc(/C=C/c3ccccc3)[nH]c(=O)c2c1	–	–	–	IC50 (L1210): 3.59 µM

More lines, main results first:

log K [6]	Structure (SMILES)	IC50 (SK-N-MC) [µM]	IC50 (HCT-116 [1]) [µM]	further results
1.506	O=c1[nH]c(/C=C/c2cccc(Cl)c2)nc2ccccc12	> 6.25	–	–
1.035	O=Cc1ccc(/C=C/c2nc3ccccc3c(=O)[nH]2)cc1	> 6.25	–	–
1.198	COc1ccc(/C=C/c2nc3ccccc3c(=O)[nH]2)c(OC)c1	> 6.25	–	–
1.184	COc1cccc(/C=C/c2nc3ccccc3c(=O)[nH]2)c1	5.13	–	–
1.593	O=c1[nH]c(/C=C/c2ccc(Br)cc2)nc2ccccc12	2.85	–	–
1.151	COc1ccccc1/C=C/c1nc2ccccc2c(=O)[nH]1	2.88	1.58	IC50 [8]: 1.17 µM
1.483	O=c1[nH]c(/C=C/c2ccccc2Br)nc2ccccc12	> 6.25	> 46	–
1.115	O=c1[nH]c(/C=C/c2ccccc2)nc2ccccc12	1.39	2.53	IC50 [8]: 2.4 µM
1.59	O=c1[nH]c(/C=C/c2cccc(Br)c2)nc2ccccc12	> 6.25	–	–
0.551	O=c1[nH]c(/C=C/c2ccc(O)c(O)c2O)nc2ccccc12	–	> 46	–
1.365	COc1ccccc1/C=C/c1nc(Cl)c2ccccc2n1	0.58	9.4	Activity (HCT-116 [2]): 0.43; Activity (HCT-116 [3]): 0.03; Activity (HCT-116 [4]): 0; Activity (HCT-116 [5]): 0; IC50 (NIH3T3 (Mus musculus) [7]): > 100 µM; IC50 (NIH3T3 (Mus musculus) [9]): > 100 µM
1.135	COc1ccc(/C=C/c2nc3ccccc3c(=O)[nH]2)cc1	> 6.25	> 46	IC50 (NIH3T3 (Mus musculus) [7]): > 100 µM
